# High-throughput results (PubChem)
# A selection: hits, their analogues and other compounds. The true share with any hit is near 5.9%.
# KDM4C inh – KDM4C (human) demethylase inhibition. Q9H3R0. GST-KDM4C 2-372, H3K9me3 peptide, LANCE TR-FRET. inhibition, % at 12.5 µM. 0.15% of 96,000 active;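 active = mean replicate inhibition above about 25%, with at least 55% of replicates also reaching it, limit read from the data, passing the limit was not always enough; inconclusive = only one of those two conditions met; inactive = neither condition met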
# Target sequence (Q9H3R0 2-372 limits assumed): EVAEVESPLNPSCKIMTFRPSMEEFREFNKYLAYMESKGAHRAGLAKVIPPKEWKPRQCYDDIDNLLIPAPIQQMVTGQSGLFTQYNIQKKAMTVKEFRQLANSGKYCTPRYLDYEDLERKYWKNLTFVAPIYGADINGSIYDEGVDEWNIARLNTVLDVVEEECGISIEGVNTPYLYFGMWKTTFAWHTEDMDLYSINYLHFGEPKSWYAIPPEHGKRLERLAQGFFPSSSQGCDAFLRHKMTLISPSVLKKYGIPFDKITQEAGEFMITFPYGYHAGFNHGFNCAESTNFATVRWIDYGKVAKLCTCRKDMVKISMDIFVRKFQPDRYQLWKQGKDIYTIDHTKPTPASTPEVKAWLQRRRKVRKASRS
#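 material = GST-tagged GASC-1 (JMJD2C) catalytic fragment, aa 2-372 | amount = enzyme final amount 10 nM | medium = HEPES buffer, pH 7.5, plus ascorbate | also added = H3K9me3 peptide substrate, Fe(II), 2-oxoglutarate | dosing = single dose | times = 30 min demethylation and 1 h detection at room temperature | detection = LANCE TR-FRET | read-out basis = Fall in 671/618 emission ratio as inhibition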
# IDH1 R132H inh – blocks human IDH1 R132H reductase activity | inhibition, % at 10 µM | AID 624101 | diaphorase/resazurin fluorescence, 60 min | O75874 | 0.18% of 70,000 active; in the data active = inhibition above about 34%; inconclusive = no clear call, values can overlap the other calls; inactive = below about 11%;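 also: 0% = DMSO and 100% = no enzyme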
# T cruzi growth-1 – inhibitors of T. cruzi proliferation; 5.9% of 77,000 active; T. cruzi beta-gal in NIH3T3, GalScreen luminescence, 90 h; inhibition, % at 8.34 µM; AID 624255;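 active = mean inhibition above about 93%, with at least 55% of replicates each passing it, limit read from the data, passing the limit was not always enough; inconclusive = only one of those two conditions holds; inactive = neither condition holds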
# Pf Dd2 inh – P. falciparum Dd2 growth inhibition. AID 1159554. activity change, % at 10 µM. SYBR Green, 72 h; stronger effect = lower value. 2.3% of 94,000 active; in the data active = activity change below about -80%; inconclusive = no clear call, values can overlap the other calls
# T cruzi growth-2 – blocks T. cruzi growth in NIH3T3 host cells; shares compounds with T cruzi growth-1; T. cruzi beta-gal in NIH3T3, GalScreen luminescence, 90 h; inhibition, % at 8.35 µM; 72% of 5,600 active; AID 651739;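 active = mean replicate inhibition above about 95% and at least 55% of replicates individually reaching it, limit read from the data; inconclusive = only one of the two criteria is met; inactive = neither criterion is met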
# T cruzi growth-3 – inhibitors of T. cruzi proliferation; shares compounds with T cruzi growth-1; T. cruzi beta-gal in NIH3T3, GalScreen luminescence, 90 h; inhibition, % at 2.09 µM; 21% of 5,600 active; AID 651740;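 active = mean inhibition above about 95%, with at least 55% of replicates also reaching it, limit read from the data; inconclusive = meets just one of the two conditions; inactive = meets neither condition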;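 also: plate controls were neutral control median for no effect and positive control median for full effect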
# 3T3 cytotox – cytotoxicity in mouse NIH/3T3 fibroblasts | shares compounds with T cruzi growth-1 | NIH/3T3 viability, CellTiter-Glo ATP luminescence, 90 h | cytotoxicity (signal decrease), % at 8.35 µM | 14% of 5,600 active | AID 651742;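 active = mean signal decrease across replicates above about 35% based on untreated-well scatter, with enough replicates individually passing, limit read from the data; inconclusive = no rule stated though some were filed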;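 also: 0% = median of neutral control wells and 100% = median of positive control wells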
# NIH3T3 tox 2 – kills mouse NIH/3T3 fibroblasts | shares compounds with T cruzi growth-1 | NIH/3T3 viability, CellTiter-Glo ATP luminescence, 90 h | inhibition, % at 24.9 µM | 56% of 5,600 active;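 active = mean loss of cell viability signal at or above a set limit, and enough replicates individually reaching it; inconclusive = meets only the mean limit or only the replicate share; inactive = meets neither condition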;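 also: 0% = median of neutral control wells and 100% = median of positive control wells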
# An asterisk follows results filed as active; ? = inconclusive; · = no result shown; ! = not active in a repeat.
SMILES,KDM4C inh,IDH1 R132H inh,T cruzi growth-1,Pf Dd2 inh,T cruzi growth-2,T cruzi growth-3,3T3 cytotox,NIH3T3 tox 2
COc1ccc2c3c(n(C)c2c1)[C@H](CO)N(Cc1cc(F)ccc1F)CC31CCN(C(=O)C2CC2)CC1,1,·,·,?,·,·,·,·
CN(C)CC(=O)N1CC[C@@H]2[C@H]1c1cc(-c3ccccc3F)ccc1N(C)[C@@H]2CO,2,·,113*,-16,102*,19,-8,24*
C[C@@H]1CN([C@H](C)CO)C(=O)c2cc(NC(=O)C3CCCCC3)ccc2O[C@@H](C)CCCCO[C@H]1CN(C)S(=O)(=O)c1ccc(F)cc1,-1,2,26,-80,·,·,·,·
C[C@@H]1CCCCO[C@@H](CN(C)Cc2ccc(C(F)(F)F)cc2)[C@H](C)CN([C@H](C)CO)C(=O)c2cc(N(C)C)ccc2O1,2,·,?,-8,105*,91,4,59*
O=C(CC1CC1)Nc1ccc2c(c1)[C@H]1C[C@@H](CC(=O)N3CCCCC3)O[C@H](CO)[C@H]1O2,-1,0,104*,8,?,22,6,15
C[C@@H]1CN([C@H](C)CO)C(=O)c2cc(C#Cc3ccccc3)cnc2O[C@H]1CN(C)C(=O)c1ccccn1,-1,0,111*,-24,101*,62,11,30*
Cc1cccc(-c2ccc([C@@H]3[C@H](CO)N4CCCCN(C(=O)NC(C)C)C[C@@H]34)cc2)c1,-1,·,104*,-23,110*,84,24,105*
C[C@@H]1CCCCO[C@H](CN(C)Cc2ccc3c(c2)OCO3)[C@H](C)CN([C@@H](C)CO)C(=O)c2cc(NC(=O)Nc3ccc(C(F)(F)F)cc3)ccc2O1,-1,-1,122*,-86*,96*,116*,122*,104*
CC(C)CC#Cc1ccc2c(c1)O[C@H](CN(C)C(=O)Cc1ccccc1)[C@H](C)CN([C@@H](C)CO)S2(=O)=O,3,-1,121*,-31,99*,95,18,100*
CCCC#Cc1ccc2c(c1)O[C@@H](CN(C)Cc1cccnc1)[C@H](C)CN([C@H](C)CO)S2(=O)=O,-1,16,119*,-42,97*,96*,45*,105*
COc1ccccc1-c1ccc2c(c1)[C@H]1[C@H](CCN1C(=O)C1CCC1)[C@@H](CO)N2,-1,·,·,7,·,·,·,·
C[C@H](CO)N1C[C@H](C)[C@@H](CN(C)C(=O)Cc2ccncc2)Oc2cc(C3=CCCC3)ccc2S1(=O)=O,15,4,96*,-20,88,44,-8,13
C[C@@H]1CN([C@@H](C)CO)C(=O)c2cc(C#CCc3ccccc3)cnc2O[C@H]1CN(C)Cc1cccc(F)c1,3,-1,97*,-57,111*,94,-7,104*
O=C(Nc1cccc([N+](=O)[O-])c1)Nc1nn(Cc2ccc(Cl)c(Cl)c2)cc1Cl,·,0,·,·,·,·,·,·
CCOC(=O)c1cc(-c2ccccc2)n(CCNC(=O)OC(C)(C)C)c1C,·,-1,·,·,·,·,·,·
CCN(CC)c1ccc(/C=N/NC(=O)CCCCCCC(=O)Nc2ccccc2O)c(O)c1,·,0,·,·,·,·,·,·
CN(CC(=O)Nc1ccccc1C#N)S(=O)(=O)c1cc(Cl)ccc1Cl,·,0,·,·,·,·,·,·
C[C@@H]1CCCCO[C@@H](CN(C)C(=O)Nc2ccc3c(c2)OCO3)[C@@H](C)CN([C@H](C)CO)C(=O)c2cc(N(C)C)ccc2O1,-1,-3,96*!,-6,41,-8,-10,-9
CCOC(=O)C1CCCCN1Cc1ccc(OC)c(O)c1 (stereo not given),·,0,·,·,·,·,·,·
Cc1ccc(C)c(N(CC(=O)Nc2ccc(Br)c(Cl)c2)S(C)(=O)=O)c1,·,0,·,·,·,·,·,·
COC(=O)Cc1c(C)c2cc(Cl)c(OC(C)C(C)=O)cc2oc1=O (stereo not given),·,0,·,·,·,·,·,·
